# KCNQ1 act – potentiators or activators of KCNQ1 channel, primary screen, cell-based, thallium flux, high-throughput; Potassium voltage-gated channel subfamily KQT member 1 (Homo sapiens), P51787; CHO-K1 KCNQ1, thallium flux FluxOR fluorescence; hits give high values; B-score at 10 µM; 310,000 compounds, 0.35% hits;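 active means fluorescence ratio B-score, a plate-corrected score, at least three library SD, with initial intensity B-score within 5 SD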
#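 System: CHO-K1 cells stably expressing KCNQ1 / Medium: assay buffer for compound exposure, DMSO matched across wells / Reagent: thallium- and potassium-containing depolarizing buffer / Compound: one concentration, matched DMSO / Incubation: 20 min compound pretreatment at room temperature / Measured by: kinetic FluxOR fluorescence, 10 s baseline plus 110 s post-stimulus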
# KCNK3 inh – human KCNK3 channel inhibitors, primary screen, CHO cells, FluxOR thallium flux, B-score; 340,000 compounds, 0.84% hits; Potassium channel subfamily K member 3 (Homo sapiens), O14649; B-score at 10 µM; FluxOR fluorescence; hits give low values; AID 602410, 2012;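 active means B-score under library mean minus 4 SD, starting fluorescence ratio at most library mean plus 5 SD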;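 further: more negative B-score means stronger inhibition of thallium flux through KCNK3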
# hERG rescue – hERG rescue from dofetilide block, primary screen, cell-based, CHO-hERG, FluxOR thallium flux, dofetilide IC70 | Voltage-gated inwardly rectifying potassium channel KCNH2 (Homo sapiens), Q12809 | dofetilide IC70 present | activation (rescue from dofetilide block), less the hit threshold, % at 10 µM | 310,000 compounds, 0.51% hits;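 active means activation above the mean of controls blocked by dofetilide plus 5 SD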;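 further: thallium influx through hERG after potassium depolarization seen as dye fluorescence rise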
# KCNQ1 block – inhibitors of human KCNQ1 channel, primary screen, cell-based, thallium flux, high-throughput. Potassium voltage-gated channel subfamily KQT member 1 (Homo sapiens), P51787. CHO-K1 KCNQ1, FluxOR thallium flux fluorescence; hits give high values. B-score at 10 µM. 310,000 compounds, 1.3% hits. AID 2642, 2010;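 active means compounds whose thallium flux B-score, printed positive for inhibition, exceeds three library SD while starting fluorescence stays within three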;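 further: channel opened by potassium depolarization with thallium stimulus after 20 min compound exposure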
# KCNK9 block – KCNK9 potassium channel inhibitors, primary screen, HEK293 cells, thallium flux; 310,000 compounds, 1.2% hits; Potassium channel subfamily K member 9 (Homo sapiens), Q9NPC2; B-score at 10 µM; AID 488922, 2010; FluxOR thallium flux fluorescence; hits give low values;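 active means ratio B-score over 3 SD below the library mean, with starting fluorescence within 5 SD of its mean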;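 further: negative B-score means less thallium flux so channel inhibition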
# Target sequence (Q9NPC2 whole entry, looked up): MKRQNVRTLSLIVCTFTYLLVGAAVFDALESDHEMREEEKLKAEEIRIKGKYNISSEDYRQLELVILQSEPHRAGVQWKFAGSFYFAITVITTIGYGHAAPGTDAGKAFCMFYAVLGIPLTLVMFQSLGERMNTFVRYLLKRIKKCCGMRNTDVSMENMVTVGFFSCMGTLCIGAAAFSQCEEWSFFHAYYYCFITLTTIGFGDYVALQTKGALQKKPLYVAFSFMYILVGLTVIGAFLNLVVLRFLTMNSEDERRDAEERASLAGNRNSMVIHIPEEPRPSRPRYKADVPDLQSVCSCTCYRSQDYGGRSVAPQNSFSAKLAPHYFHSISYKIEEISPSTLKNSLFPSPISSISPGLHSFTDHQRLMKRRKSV
# A number is an active result; – = inactive; · = no result given. This is a sample that favours compounds with a hit; in the whole collection about 3.1% have one here.
SMILES,KCNQ1 act,KCNK3 inh,hERG rescue,KCNQ1 block,KCNK9 block
COc1ccc(C(=S)N2CCOCC2)cc1OC(=O)c1ccc([N+](=O)[O-])cc1,–,–,–,–,–
CCNC(=O)c1cccc(NC(=O)c2cc(C3CC3)nc3c2cnn3C(C)C)c1,·,–,·,·,·
Cc1ccc(S(=O)(=O)c2c(N)n(NC(=O)c3ccccc3C)c3nc4ccccc4nc23)cc1,–,-8.8,–,–,–
S=C1Cc2ccccc2N1,–,–,–,–,–
CC(=O)OCC1O[C@@H](O[C@@H]2C[C@H]3C(C)(C)[C@H](OC(C)=O)CC[C@]3(C)[C@H]3CC[C@]45C[C@]4(CC[C@H]5[C@@H](C)C[C@@H](O)[C@H](O)C(C)(C)O)[C@@]32C)[C@H](O)[C@@H](O)[C@@H]1O (stereo partly drawn),–,·,6.5,–,–
CC(=O)c1cccc(NC(=O)C(OC(=O)c2ccccc2NS(=O)(=O)c2cccs2)c2ccccc2)c1 (stereo not drawn),–,–,–,–,-7.01
Cc1ccc(NC(=S)NC(C)CCc2ccccc2)cc1C (stereo not drawn),–,–,–,–,–
O=C(NC(=S)Nc1ccc(N2CCCCC2)cc1)c1cccs1,9,–,–,–,–
COc1ccc(OC)c(NC(=S)N2CCN(C(=O)C3CCCO3)CC2)c1 (stereo not drawn),–,–,–,–,–
CC(=O)c1sc2nc(-c3cccs3)ccc2c1N,–,–,–,–,–
O=c1c2ccccc2[nH]c(=S)n1CCc1ccccc1,17,–,20,–,–
COc1cc(C(=S)N2CCOCC2)ccc1OC(=O)c1ccc([N+](=O)[O-])cc1[N+](=O)[O-],–,–,5.9,–,–
COc1cc2cc(CN(Cc3cccs3)C(=S)Nc3cccc(C)c3)c(=O)[nH]c2cc1OC,–,·,–,7,–
CSc1nsc(/C=C/Nc2ccc(C)c(C)c2)c1C#N,–,–,–,–,–
CSc1ncccc1C(=O)Nc1nccs1,–,–,–,–,–
C/C(CCc1oc2c(Br)cc(Br)cc2c1-c1ccc(C)o1)=N\O,15,–,–,–,–
CN(CC(=O)NC(=O)NCc1ccccc1)CC(=O)Nc1ccc(Cl)c(C(F)(F)F)c1,–,–,–,–,–
CCn1c(SC(C)C(=O)Nc2nccs2)nnc1-c1ccncc1 (stereo not drawn),–,–,–,–,–
CCCn1nc(C(=O)Nc2nnc(CC)s2)c2ccccc2c1=O,–,–,–,–,–
COc1ccc(NC(=S)N2CCN(C/C=C/c3ccccc3)CC2)cc1,–,–,–,–,–
O=C(Nc1nccs1)c1cc(-c2ccccc2)nc2ccccc12,–,–,–,–,-6.7
CSC(=S)N/N=C/c1ccccc1,35,–,11,–,–
N#Cc1nc(COc2ccc(Cl)cc2)oc1N1CCCCCC1,·,-8.7,·,·,·
NC(=O)CC(NC(=O)c1ccccc1)c1ccc(N2CCC(Cc3ccccc3)CC2)c([N+](=O)[O-])c1 (stereo not drawn),–,–,–,–,-6.85
CCOC(=O)CCCCCN(Cc1ccccc1)S(=O)(=O)c1ccc([N+](=O)[O-])cc1,–,–,–,7,–
SMILES,KCNQ1 act,KCNK3 inh,hERG rescue,KCNQ1 block,KCNK9 block
Cc1ccc(/C=c2/sc3n(c2=O)CCCN=3)o1,–,–,–,6,–
COc1ccccc1NS(=O)(=O)c1cccc(C(=O)NCC2(N3CCCCC3)CCCCC2)c1,·,–,·,·,·
Cc1cccc(/C=N/n2c(C3CCCCC3)n[nH]c2=S)c1,–,–,–,–,–
O=C(CCCn1nnnc1CN1CCOCC1)N1CCN(c2ccccc2F)CC1,8,–,–,–,–
COc1cc(CNCCc2ccccc2)cc(Br)c1OCC(=O)Nc1ccccc1C,–,–,–,9,–
C=CCn1c(SCC(=O)Nc2cc(C)on2)nc2sc(C)c(C)c2c1=O,–,–,–,–,–
O=S(=O)(Nc1ccc(O)c2ccccc12)c1ccc(Br)cc1,–,·,30,–,–
CCCCOC(=O)/C(=C/C=C/c1ccccc1)NC(=O)c1ccccc1,–,–,–,–,–
COc1ccccc1-c1cc(C(F)(F)F)nc(NCc2ccco2)n1,–,–,–,–,-7.3
Cc1cc(C)c(C(=O)N2CCCC(Nc3ccc(F)cc3)C2)o1 (stereo not drawn),–,–,–,–,–
Cc1nc(C2CCC3C4CCC5=CC(=O)CC[C@]5(C)C4CC[C@]23C)cs1 (stereo partly drawn),–,·,–,7,–
Cc1ccc(-n2nc(C)c3c(C)c(CCC(=O)Nc4ccc(CN5CCCC5)cc4)c(C)nc32)cc1,–,–,–,6,–
O=C(CSc1nc2nn(-c3ccccc3)c(=O)c-2c2n1CCCCC2)Nc1ccccc1[N+](=O)[O-],·,–,·,·,·
COc1ccc(NC(=O)c2cn(-c3ccccc3)nc2-c2ccncc2)cc1,–,–,25.5,–,–
C=C1c2ccccc2S(=O)(=O)N(Cc2ccccc2)C1COCc1ccccc1 (stereo not drawn),–,–,–,–,-6.9
COCCCn1c(=S)[nH]c2ncccc2c1=O,–,–,–,–,–
c1cc2c(cc1CNc1ccc(N3CCOCC3)cc1)OCO2,·,–,·,·,·
CC(C)(C)c1cc[n+](-c2[nH]c(=O)sc2/C=N/NC([S-])=Nc2ccccc2)cc1,–,–,–,8,–
CC(=O)N1N=C(c2ccncc2)CC1c1ccccc1O (stereo not drawn),–,–,–,–,–
CNC(=O)/C(C#N)=C/c1c(N2CCN(c3ccccc3)CC2)nc2c(C)cccn2c1=O,–,–,–,–,–
CC(c1ccccc1C(O)(c1ccccc1)c1ccccc1)N(C)C (stereo not drawn),14,–,–,–,–
CC(C)(C)n1nnnc1CN1CCN(C(c2ccccc2)c2ccccc2)CC1,–,-8.7,–,–,–
O=C(Nc1nc2c(Br)cc(Br)cc2c(=O)s1)C1CCC1,–,–,5.9,–,–
c1cncc(-c2nn[nH]n2)c1,–,–,7.5,–,–
O=S(=O)(c1ccc(-c2n[nH]c(=S)o2)cc1)N1CCCC1,–,–,–,–,–
CCOC(=O)Cc1csc(NC(=O)COc2ccccc2OCC)n1,–,–,–,–,–
CCOc1cccc(OCCOCCOc2ccccc2C(C)=O)c1,–,–,–,–,–
COc1ccc(/C=N\NC(=O)c2ccccc2Br)cc1COc1c(F)c(F)cc(F)c1F,–,–,–,6,–

# Assay outcomes (PubChem)
